assay: Toxicity liver stage against HepG2, at 10uM; assay type: cell-based; set-up: test concentration 10 uM, cell line HepG2-A16-CD81EGFP; settings: human, HepG2-A16-CD81EGFP cells; read-out: INHIBITION
Method in brief: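 Uninfected HepG2-A16-CD81EGFP cells, 3 × 10^3 per well, 1536-well, plated on prespotted compound at 10 μM final, parasite-free screening media added to match infected plates; puromycin 10 μM positive, DMSO 0.5% negative; run in parallel with 48 h PbLuc assay at 37 °C, 5% CO2; viability by CellTiter-Glo luminescence, normalized to controls.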

| SMILES | cytotoxicity at 10 µM [%] |
| --- | --- |
| Cc1ccc2nc3n(c2c1)[C@@H](CNCc1nccs1)COC3 | -4.31 |
| COCCNC(=O)N1CCN(C(=O)c2nsc3ccc(C)cc23)CC1 | 7 |
| CC(=O)N1N=C(c2ccco2)OC1C(=O)N(CC(C)C)CC(C)C (stereo unspecified) | -1.31 |
| O=C(Nc1ccccn1)c1csc(NC2CCCC2)n1 | 9.09 |
| O=C(C1CC(=O)N(c2n[nH]c3cc(Br)ccc23)C1)N1CCOCC1 (stereo unspecified) | -3.27 |
| O=c1n(Cc2cccc(F)c2)nc2ncccn12 | -7.9 |
| CS(=O)(=O)N1CCC(CNC(=O)C2CCCC2)CC1 | 1.2 |
| Cn1cnc2c1C(C(=O)N1CCOCC1)N(C(=O)c1ccccc1)CC2 (stereo unspecified) | -0.388 |
| CCOCC1CN(c2ncc(F)cn2)Cc2cn(CC)nc21 (stereo unspecified) | 8.31 |
| Cc1cccc(S(=O)(=O)N2C[C@@H]3OCCN(C(C)C)[C@@H]3C2)c1 | 7.64 |
| O=C(c1ccnnc1)N1CCc2onc(CN3CCCC3)c2C1 | 7.31 |
| CN(C)CCN1CCN(CC2CC2)c2ncccc2C1 | -3.03 |
| O=C(Nc1ccccc1)C1=NOC2(CCCN(C(=O)C3CCCC3)C2)C1 (stereo unspecified) | 4.88 |
| CC(C)(C)CC(=O)N1CCCC2(CC(C(=O)Nc3ccccc3)=NO2)C1 (stereo unspecified) | -6.63 |
| O=C(O)c1ccc2c(c1)C1(CCCCC1)CN2C(=O)c1ccnnc1 | 3.59 |
| Cn1nccc1C(=O)N1CCCC2(CCN(c3ccsc3)C2=O)C1 (stereo unspecified) | -121 |
| Cc1nccc([C@@H]2C[C@@H]3CCN(Cc4cccs4)C[C@H]3O2)n1 | -143 |
| O=C1CC(c2cccs2)Cc2[nH]c(=O)ccc21 (stereo unspecified) | 0.185 |
| O=C(NCc1ccco1)N1CCCCC1c1nc(-c2ccncc2)no1 (stereo unspecified) | -7.92 |
| CC(C)CNC(=O)CSC1CCc2ccccc2NC1=O (stereo unspecified) | -2.38 |
| CC(C)c1cc2c(O)nc(CSCC(=O)O)nc2s1 | -4.61 |
| FC(F)(F)c1cc(N2CCc3ncnc(NC4CC4)c3CC2)ncn1 | 1.79 |
| Cc1ccc(OCc2ccc(C(=O)O)s2)cc1C | 9.18 |

| SMILES | cytotoxicity at 10 µM [%] |
| --- | --- |
| N#Cc1c(N2CCOCC2)nsc1-c1cccnc1 | 17 |
| Cc1cc(C(=O)NCc2c(C)nn(C)c2C)nc(N2CCCC2)n1 | 7.05 |
| Cc1cc(NC2CC3(CCN(Cc4csc(C)n4)C3)C2)ncn1 (stereo unspecified) | -2.34 |
| COCCNc1cccc(C2CCCN2)n1 (stereo unspecified) | -25.9 |
| Cn1nccc1C(=O)N1CCCC1c1[nH]ncc1C(N)=O (stereo unspecified) | -15.2 |
| O=C(CCn1ccnc1)N1C[C@@H](O)[C@H](Oc2cccc(F)c2)C1 | -21.6 |
| O=C(C1CCCC1)N1CCC(c2ncc3c(n2)CCNC3)C1 (stereo unspecified) | -15.3 |
| Cc1ccc2c(c1)C(=O)NCC1(CCN(C(=O)c3cnccn3)CC1)O2 | -15.8 |
| Cc1ccc(CN(Cc2cc(=O)n3cccc(C)c3n2)C(C)C)o1 | 7.65 |
| Cc1nc(C(NC(=O)c2cc(C(C)C)[nH]n2)c2ccccc2)n[nH]1 (stereo unspecified) | 11.6 |
| CCC(=O)Nc1nnc2n(Cc3cccc(OC)c3)[nH]c(C)c1-2 | -9.24 |
| O=C(CCC1CCCC1)N1CCC(O)(C(F)(F)F)C1 (stereo unspecified) | -0.0394 |
| COc1cc(F)cc(CNC(=O)Nc2ccn(CC(F)F)n2)c1 | -2.21 |
| CCOC(=O)CCNC(=O)c1cccc2ccc(C)nc12 | -5.15 |
| COC(=O)C1CCCCN1C(=O)c1ccc(N(C)C)cc1F (stereo unspecified) | 5.97 |
| NC(=O)CN(Cc1ncc(-c2ccccc2)o1)C1CCCC1 | -4.3 |
| CC(C)N1CCCC(CNC(=O)c2ccnc(-n3ccnc3)c2)C1 (stereo unspecified) | -6.23 |
| O=C(Cc1cccs1)NCc1ccnc(OC2CCOCC2)c1 | -1.22 |
| CCOCCOC(C)C(=O)Nc1ccc2c(ccn2CC)c1 (stereo unspecified) | 3.99 |
| CC1CCN(CCCNC(=O)C2CCCCC2)CC1 | -2.63 |
| CC(C)(C(=O)NCCC(=O)O)c1cccc(Br)c1 | 7.01 |
| Cc1cnn(CCC(=O)N(CC2CN(C)CCO2)c2nccs2)c1 (stereo unspecified) | -5.82 |
| C[S+]([O-])c1nncn1CC(=O)c1cccc(Br)c1 (stereo unspecified) | 1.08 |

| SMILES | cytotoxicity at 10 µM [%] |
| --- | --- |
| O=C(Nc1cccc(N2CCN(CC3CC3)CC2)c1)N1CCCC1 | 0.441 |
| O=C(NS(=O)(=O)c1cc(Cl)ccc1Cl)c1cccc2c1OCCO2 | 10.3 |
| CCCc1nc(C)c(C(=O)NC2CCN(CC(N)=O)CC2)s1 | -6.3 |
| OC1(CNc2cc(C(F)(F)F)nc3ccccc23)CCOCC1 | -11.3 |
| COc1ccccc1C(NC(=O)NC1CC1)c1noc(C)n1 (stereo unspecified) | -4.12 |
| CN(C(=O)C1(C#N)CCCCC1)c1nccs1 | 0.658 |
| Cc1cc(CNC(=O)NCc2cccs2)ccc1S(C)(=O)=O | -6.97 |
| Cc1nccc(CNS(=O)(=O)N2CCCC2c2ccc(C)o2)n1 (stereo unspecified) | -5.88 |
| CN(C(=O)NCCCNc1ccccn1)C1CCS(=O)(=O)C1 (stereo unspecified) | 4.67 |
| Cc1ccoc1C(=O)N(CCN(C)C)Cc1ccccn1 | -5.47 |
| CN(C)C(=O)Cc1ccccc1NCc1cc(C#N)ccc1F | 48.1 |
| CC(C)NC(=O)CS(=O)(=O)c1cc2c(cc1Cl)OCCO2 | -2.46 |
| CCCC(=O)N(C)c1cc(C#N)c2ccccc2n1 | -7.55 |
| O=C(CNC(=O)c1cnc2ccccc2c1O)NCCn1ccnc1 | -3.02 |
| Cn1ncc2c1CCCC2NCc1ccc(OCc2cccnc2)cc1 (stereo unspecified) | 4.13 |
| CCN(C)CC1CCN(C(=O)Nc2ccc(-c3csnn3)cc2)C1 (stereo unspecified) | -2.15 |
| CN(CCCc1cc(-c2ccc(F)cc2)n(C)n1)CC(=O)NC(N)=O | 1.04 |
| CCOC1CCN(C(=O)c2c(Cl)c3ccccc3n2C)CC1 | 6.56 |
| O=C(NCCCn1nc2ccccn2c1=O)NC1CCC(O)CC1 (stereo unspecified) | -12.8 |
| CCN(CC)C(CNC(=O)c1ccc(S(C)(=O)=O)cc1)c1ccco1 (stereo unspecified) | -0.00646 |
| CC(=O)N(C)Cc1ncn2c1CN(C(=O)CC1CC1)CCC2 | -110 |
| CN(C)c1ccnc(-c2ccnc3c2ccn3C)n1 | 20.2 |
| O=C(c1ccc(C2CCCN2C(=O)c2ccc[nH]2)s1)N1CCSCC1 (stereo unspecified) | 3.59 |

| SMILES | cytotoxicity at 10 µM [%] |
| --- | --- |
| Cc1cc(C(=O)N2CCc3c(nc(-c4ccncc4)[nH]c3=O)C2)no1 | -1.28 |
| CC(C)N1CCCC(C(=O)NCCc2csc(-c3ccncc3)n2)C1 (stereo unspecified) | -17.4 |
| CCN(CCn1cccn1)Cc1nc(-c2ccoc2)oc1C | -5.48 |
| Cc1cc(C2CCC2)nc(N2CCC3(CCNC(=O)CC3)CC2)n1 | -10.1 |
| CCn1ncnc1C1CC(=O)NCc2nc(N3CCCC3)sc21 (stereo unspecified) | -2.4 |
| CC(=O)Nc1ccc(-c2cn(CCn3c(C)cc(C)nc3=O)nn2)cc1 | 5.03 |
| O=C(NCCc1nc(C2CC2)no1)[C@H]1CNC[C@H](C(=O)N2CCCC2)C1 | -107 |
| Cn1nccc1CCNC(=O)[C@H]1CNC[C@H](C(=O)N2CCCC2)C1 | -133 |
| CCN(CC)S(=O)(=O)N1CCCC(c2cccc(C(=O)O)c2)C1 (stereo unspecified) | -10 |
| CN(Cc1csc(-c2cccs2)n1)C(=O)CCn1ccccc1=O | 22.7 |
| CN(Cc1ccco1)C(=O)C1CSCN1C(=O)c1cccs1 (stereo unspecified) | -7.81 |
| c1ccc(Cc2nnc(CN3CCc4cncnc4C3)o2)cc1 | -4.48 |
| NC(=O)NCC1CCCCN1Cc1nc(-c2ccco2)no1 (stereo unspecified) | -6.06 |
| Cc1ccc(-c2noc(CN3CCn4c(nnc4C4CC4)C3)n2)cc1 | -9.04 |
| CN(Cc1noc(C2CC2)n1)C1CCN(Cc2cccc(F)c2F)C1 (stereo unspecified) | -13 |
| CCc1ncncc1C(=O)N1CCCC(n2nc(C)nc2C)C1 (stereo unspecified) | -6.54 |
| CN(C)C1CCN(C(=O)Cc2csc(-c3ncccn3)n2)CC1 | -0.279 |
| O=C(Cc1n[nH]c2ccccc12)N1CCCCC1Cn1cccn1 (stereo unspecified) | -14.8 |
| COc1ccc(C(=O)N2CCC(Nc3cccnn3)CC2)c(F)c1 | -8.96 |
| CCCc1nc(CNC(C)Cn2cccn2)cs1 (stereo unspecified) | -12.5 |
| Cc1noc(C(C)C)c1C(=O)NCCN1CCOCC1 | -8.73 |
| CC(=O)N1CCCN(C(=O)NCCOc2ccc3c(c2)OCO3)CC1 | -14.9 |
| CC(NC(=O)CCC1CCCCC1)c1nnc2n1CCC2 (stereo unspecified) | -27.1 |

| SMILES | cytotoxicity at 10 µM [%] |
| --- | --- |
| CN(C)c1ccc(C(=O)N2CCCN(Cc3cscn3)CC2)nn1 | -9.39 |
| Cc1nc(CN2CCOC(Cn3cccn3)C2)nc2ccccc12 (stereo unspecified) | -24.8 |
| Cc1csc(CNC(=O)N(C)Cc2ccc3c(c2)OCO3)n1 | -4.31 |
| CCc1nc(CN2CCCN(C(=O)c3cn[nH]c3C)CC2)cs1 | -2.97 |
| CC(C)c1cc(C(=O)NCCn2nc3ccccn3c2=O)n[nH]1 | -8.5 |
| Cc1nc(CN(C)C2CCCN(c3cccnn3)C2)no1 (stereo unspecified) | -7.1 |
| Cc1nc(-c2ccc(Cl)s2)sc1C(=O)NCCS(N)(=O)=O | -2.09 |
| Cc1nc(C2CCCN2C(=O)c2cc3c(s2)CCCC3)no1 (stereo unspecified) | -11.2 |
| CCOC(=O)N1CCC(C(=O)c2cc(F)ccc2F)CC1 | -8.11 |
| CN(Cc1cccnc1)[C@@H]1CN(C(=O)CC2CC2)[C@@H]2CCCO[C@H]12 | 7.86 |
| Cn1nc(CN2CCCC2)c2c1CN(C(=O)c1cccnc1)CC2 | -146 |
| CC(C)NC1CCc2c(ccc(=O)n2CCN(C)C)C1 (stereo unspecified) | -1.7 |
| CC(C)N(C)Cc1cnc2n1CCN(S(=O)(=O)c1ccccc1)C2 | -1.72 |
| CC(C)(C)c1n[nH]cc1CNC1CCC(C(F)(F)F)CC1 (stereo unspecified) | 4.25 |
| COCC(=O)N1CC[C@@H](OCC2CC2)[C@@H]1Cc1cccnc1 | -4.92 |
| O=C(Cc1ccccn1)N1C[C@H](OCc2cccnc2)[C@H]2COC[C@H]21 | 12.3 |
| CCOc1ncnc2c1CCN(C(=O)NCc1cccnc1)CC2 | -127 |
| O=C(Cc1cccs1)N1C[C@@H]2OCCN(CC3CCCC3)[C@@H]2C1 | -4.75 |
| O=C(c1cc(F)cc(Cl)c1)N1C[C@H]2CC[C@@H](C1)N(Cc1ccccc1)C2 | -128 |

From ChEMBL document CHEMBL4513216, “Probing the Open Global Health Chemical Diversity Library for Multistage-Active Starting Points for Next-Generation Antimalarials” (ACS Infect Dis, 2020)
